A selection: hits, their analogues and other compounds. The true share with any hit is near 3.4%.
TAAR1 ag = human TAAR1 agonism | Q96RJ0 | CHO RD-HGA16 TAAR1, Fluo-8 calcium fluorescence; vehicle wells 0%, saturating PEA agonist 100% | activation, % at 3 µM | 0.99% of 360,000 active;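 active = activation above the mean activation of all test compounds in the run plus 3 SD, cut at about 38% in these data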
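Assay system: CHO-derived RD-HGA16 cells with stable Gα16 and human TAAR1; timing: 17-24 h seeding, 75 min 37 °C dye, 30 min RT; read-out: % activation from peak over basal fluorescence ratio, DMSO-to-PEA scaled; measured by: kinetic Fluo-8 calcium fluorescence; benchmarks: low control DMSO, high control PEA (EC100); doses: 3 µM single concentration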
TRPML3 agonist = activates the human TRPML3 channel | Q8TDD5 | HEK293 TRPML3-YFP, Fluo-8 calcium fluorescence; 100% = the carbachol control signal | activation, % at 3 µM | 0.29% of 220,000 active;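 active = activation above its plate's cutoff, the mean activation of the plate's test wells plus 3 SD, cut at about 12% in these data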
Target sequence (Q8TDD5 whole entry, looked up): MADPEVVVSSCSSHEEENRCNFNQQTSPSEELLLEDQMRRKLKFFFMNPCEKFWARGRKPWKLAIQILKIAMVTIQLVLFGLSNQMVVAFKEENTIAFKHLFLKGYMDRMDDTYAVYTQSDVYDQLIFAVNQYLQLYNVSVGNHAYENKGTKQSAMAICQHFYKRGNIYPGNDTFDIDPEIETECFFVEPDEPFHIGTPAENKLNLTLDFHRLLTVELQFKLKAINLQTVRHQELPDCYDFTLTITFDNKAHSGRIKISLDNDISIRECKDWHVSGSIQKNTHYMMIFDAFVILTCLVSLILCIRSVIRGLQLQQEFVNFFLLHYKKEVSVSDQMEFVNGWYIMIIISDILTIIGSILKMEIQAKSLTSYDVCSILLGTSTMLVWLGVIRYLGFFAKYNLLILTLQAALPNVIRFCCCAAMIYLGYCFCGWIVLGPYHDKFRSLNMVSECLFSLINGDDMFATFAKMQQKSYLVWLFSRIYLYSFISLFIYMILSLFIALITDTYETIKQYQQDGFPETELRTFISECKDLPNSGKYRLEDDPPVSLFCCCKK
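Material: HEK293 cells stably carrying human TRPML3-YFP; compound dosing: single dose, 3 µM final nominal compound, 0.3% DMSO final; incubation: 1-h 37 °C dye load, 5-s basal, 120-s post-compound reads; technique: Fluo-8 intracellular calcium fluorescence, excitation 470-495 nm, emission 515-575 nm; read-out basis: percent activation from peak-to-basal fluorescence ratio, scaled between DMSO and carbachol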
zfTRPN1 agonist = zebrafish TRPN1 (NompC) channel agonism. HEK293 zebrafish TRPN1-YFP, Fluo-8 calcium fluorescence; 100% = response to 87 µM carbachol. activation, % at 3 µM. 0.18% of 220,000 active;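 active = activation above its plate's cutoff, the mean activation of test wells on that plate plus 3 SD, cut at about 19% in these data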
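Material: zebrafish TRPN1-YFP in HEK293 cells. Doses: one dose of 3 µM, 0.3% DMSO. Incubation: dye 1 h 37 °C plus 30 min RT. Measured by: intracellular calcium fluorescence with Fluo-8.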
GPR7 antagonist = human neuropeptides B/W receptor 1 antagonism; P48145; GPR7-expressing cells, fluorescence antagonist assay; inhibition, % at 4.4 µM; 1.1% of 290,000 active; in the data active = inhibition above about 16%, passing the limit was not always enough;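 also: cells stimulated with the agonist NPW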
LANA-H2B inh = blocks KSHV LANA binding to histone H2A/H2B; Q9QR71; cell-free LANA-H2A/H2B peptide, fluorescence polarization; inhibition, % (concentration not given with the values); 0.6% of 320,000 active; AID 2629; in the data active = inhibition mostly above about 10%, no sharp cut-off; inactive = mostly below about 6.7%
TAAR1 antag = human TAAR1 antagonism | Q96RJ0 | CHO RD-HGA16 TAAR1, Fluo-8 calcium fluorescence, antagonist | inhibition, % at 3 µM | 1.5% of 360,000 active | AID 624466;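 active = inhibition above a per-plate cutoff, the mean inhibition of test compounds on that plate plus 3 SD, cut at about 49% in these data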
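System: RD-HGA16 CHO cells with stable hTAAR1 and Gα16 | Probe or stimulus: EC80 β-phenethylamine stimulus | Dosing: 3 µM, single point | Times: Dye loading 75 min at 37 °C, then 30 min room temperature | Measured by: Fluo-8 calcium-sensitive fluorescence | Read-out basis: % inhibition of agonist calcium response | Replicates: n of 1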
nonsel antag count = counter-screen for TAAR1 antagonists: nonselective antagonists | inhibition, % at 3 µM | AID 651780 | 77% of 2,400 active | shares compounds with TAAR1 antag | counterscreen cell line, calcium fluorescence, antagonist mode; in the data active = inhibition above about 22%;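 also: CHO-Ga16 host cells stimulated with ATP at an EC80 level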
TAAR1 ant conf = human TAAR1 antagonism, confirmed | TAAR1-expressing cells, fluorescence antagonist read-out | AID 651785 | shares compounds with TAAR1 antag | 40% of 2,400 active | inhibition, % at 3 µM; in the data active = inhibition above about 49%;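 also: CHO-Ga16 host cells challenged with agonist PEA near its EC80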
Ga16 nonsel ag = nonselective Ga16 agonism, counter-screen; shares compounds with TAAR1 antag; Ga16-expressing cells, calcium fluorescence, agonist counterscreen; activation, % at 3 µM; 18% of 2,400 active; in the data active = activation above about 12%
TAAR1 ag counter = counter-screen for human TAAR1 antagonists: TAAR1 agonists. shares compounds with TAAR1 antag. hTAAR1 cell line, fluorescence activation, agonist mode. activation, % at 3 µM. 2% of 2,400 active. AID 651955; in the data active = activation above about 37%;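 also: CHO cells stably expressing TAAR1 with calcium dye readout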
Hits are given with their value; – = inactive; · = not tested or not shown.

SMILES | TAAR1 ag | TRPML3 agonist | zfTRPN1 agonist | GPR7 antagonist | LANA-H2B inh | TAAR1 antag | nonsel antag count | TAAR1 ant conf | Ga16 nonsel ag | TAAR1 ag counter
Nc1nnc(SCC(=O)OCC(=O)Nc2ccc(Br)cc2F)s1 | – | – | – | – | – | – | · | · | · | ·
COc1ccc(-c2nc3cc(C)c(Br)c(C)n3c2Cc2ccsc2)cc1OC | – | · | · | · | · | – | · | · | · | ·
CCc1cc(C(=O)N2CCN(S(=O)(=O)c3cc(C)ccc3C)CC2)sc1C | – | · | · | · | – | – | · | · | · | ·
c1ccc(CCCCN2CCN=C2Nc2ccccc2)cc1 | – | · | · | · | – | – | · | · | · | ·
C[C@@H](NC(=O)[C@@H]1CCCN1C(=O)[C@@H]1CCCN1C(=O)c1ccc(Cl)cc1)c1ccccc1 | – | · | · | · | · | – | · | · | · | ·
CN[C@@H](C)C(=O)NC[C@H]1O[C@@H](n2cnc3c(N)ncnc32)[C@H](O)[C@@H]1O | – | · | · | · | · | – | · | · | · | ·
COc1ccccc1N(CC(=O)NCCSCc1ccc(C)cc1)S(=O)(=O)c1ccccc1 | – | · | · | – | – | 84 | 27 | 51 | – | –
C[C@@H]1COc2cccc(N3CCCC3)c2S(=O)(=O)N1 | – | · | · | · | · | – | · | · | · | ·
Cc1ccc(-c2ccc(/C=N/N3C(=O)C4C5C=CC(C6CC56)C4C3=O)o2)c([N+](=O)[O-])c1 (centres undefined) | – | – | – | – | – | 57.7 | 33.0 | – | – | –
OC1(c2cccc(C(F)(F)F)c2)CCN(c2ccc(-c3ccccc3)nn2)CC1 | – | – | – | – | – | 75 | – | – | – | –
NC1CCN(c2cccc(Cl)n2)CC1 | · | · | · | · | – | · | · | · | · | ·
Cc1cc(C(=O)N[C@@H](c2ccccc2)[C@]2(C)C[C@H]2[C@@H](C)C(=O)Nc2ccc3ccccc3c2)no1 | – | – | – | – | – | – | · | · | · | ·
COC(=O)[C@]12CCCCC=C1N(Cc1ccc(Cl)cc1Cl)C(=O)[C@H](CC(=O)N1CCC(c3ccccc3)CC1)C2 | – | · | · | · | · | – | · | · | · | ·
CC1(C(=O)OCC(=O)Nc2nc(-c3ccc(F)c(F)c3)cs2)CC1(Cl)Cl (centres undefined) | – | · | · | – | – | 87.8 | 48.8 | 76.0 | – | –
c1ccc(COc2cccc(-c3cc4nc(NCCc5ccncc5)ccn4n3)c2)cc1 | – | · | · | · | · | 71.4 | 38.2 | 50.9 | – | –
Nc1cc(Cl)ccc1C(=O)OCC(=O)NC1CCCCC1 | – | – | – | – | · | 101.9 | – | – | – | –
CC1(C(=O)NS(=O)(=O)c2ccccc2)CCN1C(=O)CCc1ccccc1 (centres undefined) | – | · | · | · | · | – | · | · | · | ·
Nc1cc(=O)[nH]c(SCC(=O)NCCC2=CCCCC2)n1 | – | · | · | · | – | – | · | · | · | ·
O=C(N/N=C/c1ccccc1F)c1cccc(NC(=O)c2ccccc2Cl)c1 | – | · | · | – | – | 59 | 29 | 53 | – | –
N=c1n(Cc2ccccc2)c2ccccc2n1CC(O)c1ccco1 (centres undefined) | – | – | – | – | – | – | · | · | · | ·
COc1ccc(-c2cc(C(=O)N(C)Cc3ccccc3F)c3ccccc3n2)cc1OC | – | · | · | – | – | 78 | 28 | – | – | –
CC1C(=O)N(Cc2ccc(F)cc2)c2ccccc2N1C(=O)c1c(F)cccc1F (centres undefined) | – | · | · | – | – | – | · | · | · | ·
COc1ccccc1CNC(=O)c1cc(-c2ccccc2)nn1CC1CC(c2cccnc2)=NO1 (centres undefined) | – | · | · | · | – | 53 | – | – | – | –
CCOC(=O)c1ccccc1OCc1cc(/C=N/NC(=O)c2ccncc2)ccc1OC | – | – | – | – | – | 77 | 36 | 54 | – | –
COc1ccccc1C(=O)Nc1ccc(S(=O)(=O)N2CCCCC2c2cccnc2)cc1 (centres undefined) | – | – | – | – | – | – | · | · | · | ·
SMILES | TAAR1 ag | TRPML3 agonist | zfTRPN1 agonist | GPR7 antagonist | LANA-H2B inh | TAAR1 antag | nonsel antag count | TAAR1 ant conf | Ga16 nonsel ag | TAAR1 ag counter
CCOc1ccc(S(=O)(=O)Nc2cccc(C(=O)N3CCN(c4ccccn4)CC3)c2)cc1 | – | · | · | · | · | 52 | 31 | 49 | 16 | –
COc1ccc(N(CC(=O)NCCSCc2ccc(C)cc2)S(=O)(=O)c2ccccc2)cc1 | – | · | · | – | – | 69 | 37 | 56 | – | –
COc1ccc(NC(=O)c2sc3ncnc(N4CCN(c5ccccn5)CC4)c3c2C)cc1Cl | – | · | · | – | – | 80 | 48 | 55 | 13 | –
COc1ccccc1Cc1c(-c2cccc(Cl)c2)nc2c3ccccc3ccn12 | – | · | · | · | · | – | · | · | · | ·
Cc1cc2nc(-c3nnnn3Cc3ccccc3)c(=O)[nH]c2cc1C | – | · | · | · | · | – | · | · | · | ·
COc1ccccc1CNC(=O)COC(=O)c1ccc(-n2cnnn2)cc1 | – | · | · | · | – | – | · | · | · | ·
OCc1cn(-c2ccccc2)nc1-c1ccc(-c2nn(-c3ccccc3)cc2CO)cc1 | – | – | – | – | – | 54.5 | 41.3 | 60.9 | 11.9 | –
COc1ccc(C2=Nc3ccccc3NC(=O)C2N(Cc2ccc(F)cc2)C(=O)c2ccco2)cc1 (centres undefined) | – | · | · | · | · | – | · | · | · | ·
Cc1c(Cl)c([N+](=O)[O-])nn1Cc1ccc(C(=O)N/N=C\c2cccc(Br)c2)o1 | – | – | – | – | – | 65 | 35 | – | – | –
CCN1C(=O)C(=O)N(CC(=O)N2CCC(C)Sc3ccccc32)C1=O (centres undefined) | – | · | · | · | – | – | · | · | · | ·
COc1ccc(CCN(C(=O)c2snc(C(N)=O)c2N)C(C(=O)NCC2CCCO2)c2ccc(F)cc2)cc1OC (centres undefined) | – | · | · | – | · | 58 | 31 | – | – | –
COc1cc(NC(=O)c2cc3ccccc3o2)ccc1NC(=O)c1ccco1 | – | · | · | – | – | 64 | 26 | 51 | – | –
COc1ccccc1/C=C/C(=O)NC(=S)NCC1CCCO1 (centres undefined) | – | – | – | – | – | 74 | 27 | 52 | – | –
CCOC(=O)C1(Cc2cccc(F)c2)CCN(C(=O)C2CCC2)CC1 | – | – | – | – | – | 105 | – | – | – | –
CC(C)CC(NS(=O)(=O)OCC(Cl)(Cl)Cl)c1ccccc1 (centres undefined) | – | · | · | – | – | 86 | – | – | – | –
CCOc1ccc(C(=O)Nc2ccccc2N2CCN(C(=O)c3ccccc3)CC2)cc1[N+](=O)[O-] | – | · | · | – | – | 67 | 25 | – | – | –
COc1ccc(C(C(=O)NCC2CCCO2)N(Cc2cccs2)C(=O)c2snc(C(N)=O)c2N)cc1OC (centres undefined) | – | · | · | – | – | 55 | 25 | – | – | –
CC[C@@H]1C/C=C\Cc2ccccc2[C@H](C(=O)C[C@H](O)CC(C)=O)OC1=O | – | · | · | · | – | – | · | · | · | ·
CCOC(=O)c1c(C)[nH]c(C(=O)COC(=O)CNS(=O)(=O)c2ccc(C)cc2)c1C | – | · | · | · | – | 75 | 39 | 52 | – | –

From PubChem BioAssay
